Measurements from ChEMBL document CHEMBL2177018, “Identification, synthesis, and biological evaluation of metabolites of the experimental cancer treatment drugs indotecan (LMP400) and indimitecan (LMP776) and investigation of isomerically hydroxylated indenoisoquinoline analogues as topoisomerase I poisons” (J Med Chem, 2012).
Activity calls are given as the source filed them. The calls are words filed in the database; no cut-off is given here.

How the values were obtained:
[1] = target: T1, DNA topoisomerase 1 (Homo sapiens) (UniProt P11387); assay: Inhibition of human recombinant Top1-mediated DNA cleavage after 20 mins by […] analysis relative to camptothecin; parameters: concentration or dose not given beside the values
T1 sequence (whole entry): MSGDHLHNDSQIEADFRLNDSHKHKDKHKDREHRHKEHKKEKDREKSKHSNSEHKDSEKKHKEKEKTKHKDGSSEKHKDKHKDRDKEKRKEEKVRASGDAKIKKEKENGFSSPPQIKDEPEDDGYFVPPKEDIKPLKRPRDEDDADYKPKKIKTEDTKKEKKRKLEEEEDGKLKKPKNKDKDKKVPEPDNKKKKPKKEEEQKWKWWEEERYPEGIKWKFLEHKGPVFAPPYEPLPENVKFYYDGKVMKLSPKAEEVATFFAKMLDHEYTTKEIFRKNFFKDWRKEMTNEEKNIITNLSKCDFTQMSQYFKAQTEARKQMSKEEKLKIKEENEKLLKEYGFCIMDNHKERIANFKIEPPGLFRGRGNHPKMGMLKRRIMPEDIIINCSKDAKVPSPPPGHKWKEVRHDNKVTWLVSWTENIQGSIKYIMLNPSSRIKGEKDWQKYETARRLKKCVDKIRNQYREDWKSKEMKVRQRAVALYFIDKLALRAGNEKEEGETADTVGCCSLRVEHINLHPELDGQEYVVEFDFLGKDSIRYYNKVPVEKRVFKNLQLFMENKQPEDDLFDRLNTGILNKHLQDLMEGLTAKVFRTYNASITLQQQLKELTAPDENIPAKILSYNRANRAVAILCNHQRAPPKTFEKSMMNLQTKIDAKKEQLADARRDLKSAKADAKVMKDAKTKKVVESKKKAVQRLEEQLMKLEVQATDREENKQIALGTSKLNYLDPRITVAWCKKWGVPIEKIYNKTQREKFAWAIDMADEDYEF
Method in brief: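 Baculovirus-purified human recombinant Top1 with ~2 nM 117-bp oligonucleotide, 3′-end 32P-labelled. Compounds at 0.1–100 μM, room temperature 20 min, stopped with 0.5% SDS. 20% denaturing PAGE, phosphorimaging. Cleavage graded against 1 μM camptothecin.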

DU-145 = assay: Antiproliferative activity against human DU145 cells; assay type: functional
Method in brief: (§1)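 NCI-60 human tumour cell line panel. Initial one-dose pre-screen at 10−5 molar, then five concentrations from 10−8 to 10−4 molar. GI50 taken as the concentration giving 50% growth inhibition.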

MCF7 = assay: Antiproliferative activity against human MCF7 cells; assay type: functional; method in brief: as §1
SN12C = assay: Antiproliferative activity against human SN12C cells; assay type: functional; method in brief: as §1
UACC-62 = assay: Antiproliferative activity against human UACC62 cells; assay type: functional; method in brief: as §1
OVCAR-3 = assay: Antiproliferative activity against human OVCAR3 cells; assay type: functional; method in brief: as §1
SF-539 = assay: Antiproliferative activity against human SF539 cells; assay type: functional; method in brief: as §1
HCT-116 = assay: Antiproliferative activity against human HCT116 cells; assay type: functional; method in brief: as §1
HOP-62 = assay: Antiproliferative activity against human HOP62 cells; assay type: functional; method in brief: as §1
Liver microsomes [2] = assay: Drug metabolism in human liver microsomes assessed as formation of 5,6-Dihydro-3-hydroxy-6-3-(1H-imidazol-1-yl)propyl)-2-methoxy- 8,9-methylenedioxy-5,11-dioxo-11H-indeno[1,2-c]- isoquinoline at 10 uM after 60 mins in presence of NADPH; assay type: ADME, Microsome
Method in brief: (§2)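 Substrate at 10 μM with pooled human liver microsomes (15 donors, mixed gender; 1 mg/mL protein) in 50 mM phosphate, pH 7.4, 37 °C. After 5 min preincubation, 1 mM NADPH started a 60 min reaction. Stopped on ice with acidified acetonitrile; supernatant dried, redissolved, LC-MS and LC-MS/MS. Controls lacked microsomes or NADPH.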

Liver microsomes [3] = assay: Drug metabolism in human liver microsomes assessed as formation of 6-(3-(1H-Imidazol-1-yl)propyl)-8,9-dihydroxy-2,3-dimethoxy-5H-indeno[1,2-c]isoquinoline-5,11(6H)-dione at 10 uM after 60 mins in presence of NADPH; assay type: ADME, Microsome; method in brief: as §2
Liver microsomes [4] = assay: Drug metabolism in human liver microsomes assessed as formation of 5,6-Dihydro-3-hydroxy-2-methoxy-8,9-methylenedioxy-6-3- [(morpholino)propyl)]-5,11-dioxo-11H-indeno[1,2-c]- isoquinoline at 10 uM after 60 mins in presence of NADPH; assay type: ADME, Microsome; conditions: 1 h; method in brief: as §2
Liver microsomes [5] = assay: Drug metabolism in human liver microsomes assessed as formation of 8,9-Dihydroxy-2,3-dimethoxy-6-(3-morpholinopropyl)-5Hindeno[ 1,2-c]isoquinoline-5,11(6H)-dione at 10 uM after 60 mins in presence of NADPH; assay type: ADME, Microsome; conditions: 1 h; method in brief: as §2

Row | SMILES | inhibition [1] | GI50 (DU-145) | GI50 (MCF7) | GI50 (OVCAR-3) | GI50 (HCT-116) | Drug metabolism (Liver microsomes [2]) | Drug metabolism (Liver microsomes [3]) | Drug metabolism (Liver microsomes [4]) | Drug metabolism (Liver microsomes [5]) | GI50 (SN12C) | GI50 (UACC-62) | GI50 (SF-539) | GI50 (HOP-62)
1 | COc1cc2c(=O)n(CCCn3ccnc3)c3c(c2cc1O)C(=O)c1cc2c(cc1-3)OCO2 | Active | < 10 nM | – | 70 nM | 20 nM | – | – | – | – | < 10 nM | 30 nM | < 10 nM | < 10 nM
2 | COc1cc2c(cc1O)C(=O)c1c-2n(CCCn2ccnc2)c(=O)c2cc(OC)c(OC)cc12 | Active | < 10 nM | < 10 nM | 20 nM | < 10 nM | – | – | – | – | < 10 nM | < 10 nM | < 10 nM | < 10 nM
3 | COc1cc2c3c(n(CCCn4ccnc4)c(=O)c2cc1OC)-c1cc2c(cc1C3=O)OCO2 [INDIMITECAN] | – | – | – | – | – | Active | Active | – | – | – | – | – | –
4 | COc1cc2c3c(n(CCCN4CCOCC4)c(=O)c2cc1OC)-c1cc2c(cc1C3=O)OCO2 [INDOTECAN] | – | – | – | – | – | – | – | Active | Active | – | – | – | –
5 | COc1cc2c(cc1O)-c1c(c3cc(OC)c(OC)cc3c(=O)n1CCCN1CCOCC1)C2=O | 75% | 204 nM | 30 nM | 8320 nM | 2340 nM | – | – | – | – | 191 nM | 70 nM | 282 nM | 180 nM
6 | COc1cc2c3c(n(CCCN4CCOCC4)c(=O)c2cc1OC)-c1cc(O)c(O)cc1C3=O | Active | 490 nM | 50 nM | 501 nM | 407 nM | – | – | – | – | 65 nM | 78 nM | 148 nM | 371 nM

Continued, in another order:

Row | inhibition [1] | GI50 (DU-145) | GI50 (MCF7) | GI50 (OVCAR-3) | GI50 (HCT-116) | Drug metabolism (Liver microsomes [2]) | Drug metabolism (Liver microsomes [3]) | Drug metabolism (Liver microsomes [4]) | Drug metabolism (Liver microsomes [5]) | SMILES | GI50 (SN12C) | GI50 (UACC-62) | GI50 (SF-539) | GI50 (HOP-62)
7 | 50% | 100 nM | 20 nM | 407 nM | 229 nM | – | – | – | – | COc1cc2c3c(n(CCCn4ccnc4)c(=O)c2cc1OC)-c1cc(O)c(O)cc1C3=O | 30 nM | < 10 nM | 10 nM | 40 nM
8 | 50% | 2630 nM | 646 nM | 4790 nM | 2400 nM | – | – | – | – | COc1cc2c3c(n(CCCN4CCOCC4)c(=O)c2cc1OC)-c1cc2c(cc1C3O)OCO2 (centres undefined) | 3390 nM | 776 nM | 2400 nM | 2090 nM
9 | 50% | > 100000 nM | 50 nM | > 100000 nM | > 100000 nM | – | – | – | – | COc1cc2c(cc1O)-c1c(c3cc(OC)c(OC)cc3c(=O)n1CCCn1ccnc1)C2=O | – | 331 nM | – | > 100000 nM
10 | Active | 20 nM | 20 nM | 30 nM | 30 nM | – | – | – | – | COc1cc2c(cc1O)C(=O)c1c-2n(CCCN2CCOCC2)c(=O)c2cc(OC)c(OC)cc12 | 20 nM | 20 nM | 20 nM | 20 nM
11 | Active | < 10 nM | < 10 nM | 30 nM | < 10 nM | – | – | – | – | COc1cc2c3c(n(CCCn4ccnc4)c(=O)c2cc1O)-c1cc2c(cc1C3=O)OCO2 | < 10 nM | < 10 nM | < 10 nM | < 10 nM
12 | 50% | 257 nM | 144 nM | 871 nM | 279 nM | – | – | – | – | COc1cc2c(=O)n(CCCN3CCOCC3)c3c(c2cc1O)C(=O)c1cc2c(cc1-3)OCO2 | 195 nM | 282 nM | 335 nM | 257 nM
13 | 75% | < 10 nM | < 10 nM | 30 nM | 20 nM | – | – | – | – | COc1cc2c3c(n(CCCN4CCOCC4)c(=O)c2cc1O)-c1cc2c(cc1C3=O)OCO2 | < 10 nM | < 10 nM | < 10 nM | 10 nM
14 | 50% | 407 nM | 427 nM | 1950 nM | 1350 nM | – | – | – | – | COc1cc2c3c(n(CCCn4ccnc4)c(=O)c2cc1OC)-c1cc2c(cc1C3O)OCO2 (centres undefined) | 501 nM | 372 nM | 479 nM | 549 nM
